Experimental data of several laboratories.
Lines come from different studies, so protocols differ.
Method: competition with immobilised ligand
RPS6KA2 N-terminal kinase domain: Ribosomal protein S6 kinase alpha-2, N-terminal kinase domain (RPS6KA2, Homo sapiens, UniProt Q15349)
RPS6KA2 C-terminal kinase domain: Ribosomal protein S6 kinase alpha-2, C-terminal kinase domain (RPS6KA2, Homo sapiens, UniProt Q15349)

For `Nc1ncc2c(n1)-c1c([nH]c3ccc(C#CC4CC4)cc13)CCCC2`, the remaining binding was 91% (RPS6KA2 N-terminal kinase domain; binding; 1 µM).
For `O=C(c1ccc(Nc2nccc(-c3cc4ccccc4s3)n2)cc1)N1CCC(N2CCCC2)CC1`, the remaining binding was 100% (RPS6KA2 N-terminal kinase domain; binding; 1 µM).
The remaining binding of `CCN1CCN(Cc2ccc(C(=O)Nc3ccc(C)c(Oc4ccc5c(c4)CC(=O)N5)c3)cc2C(F)(F)F)CC1` is reported as 100% (RPS6KA2 N-terminal kinase domain; binding; 1 µM).
`Cc1cnc(Nc2ccc(C(=O)N3CCC(N4CCCC4)CC3)cc2)nc1-c1cc2ccccc2s1` has a remaining binding of 100% (RPS6KA2 N-terminal kinase domain; binding; 1 µM).
The remaining binding of `COc1ncc2cc3ccccc3nc2c1C#N` is reported as 91% (RPS6KA2 N-terminal kinase domain; cell-free assay; 5 µM).
With `COc1cnc(Nc2cccc(S(N)(=O)=O)c2)nc1N1CCN(c2ccccc2)C(=O)C1` the remaining binding was 96% (RPS6KA2 N-terminal kinase domain; binding; 1 µM).
With `CC(C)CC(=O)N1CCc2nc(-c3ccc(Br)cc3)nc(N(C)Cc3ccccc3)c2C1` the remaining binding was 100% (RPS6KA2 C-terminal kinase domain; cell-free assay; 0.1 µM).
For `CC1CCCN1c1nccc(-c2cnn3ncccc23)n1` (stereo not drawn), the remaining binding was 100% (RPS6KA2 N-terminal kinase domain; binding; 1 µM).
With `CNC(=O)[C@@H]1CC[C@@H](n2c(-c3ccc4cnccc4c3)nc3ccc(C(=O)NCc4cccc(C(N)=O)c4)cc32)C1` the remaining binding was 100% (RPS6KA2 N-terminal kinase domain; binding; 1 µM).
For `CN(CCCC(F)(F)F)c1nccc(-c2cnn3ncccc23)n1`, the remaining binding was 100% (RPS6KA2 C-terminal kinase domain; binding; 1 µM).
`O=C(c1ccc(Nc2ncc(Cl)c(-c3cc4ccccc4s3)n2)cc1)N1CCC(N2CCCC2)CC1` gave a remaining binding of 100% (RPS6KA2 N-terminal kinase domain; binding; 1 µM).
With `C[C@@H](c1cccc(C#N)c1)n1cc(Cl)cc(C(N)=O)c1=N` the remaining binding was 100% (RPS6KA2 C-terminal kinase domain; cell-free assay; 1 µM).
`O=C(Nc1c[nH]nc1C(=O)NC1CCNCC1)c1cc(F)cc(F)c1` has a remaining binding of 100% (RPS6KA2 N-terminal kinase domain; binding; 1 µM).
For `CN(C)c1nccc(-c2cnc3ncccn23)n1`, the remaining binding was 91% (RPS6KA2 C-terminal kinase domain; binding; 1 µM).
For `O=C(NCC1CCOCC1)c1n[nH]cc1NC(=O)c1c(F)cccc1F`, the remaining binding was 100% (RPS6KA2 C-terminal kinase domain; binding; 1 µM).
For `CO[C@H]1CC[C@H](CNc2ccc(S(=O)(=O)NC(=O)c3ccc(N4CCN(CC5=C(c6ccc(Cl)cc6)CC(C)(C)CC5)CC4)cc3Oc3cnc4[nH]ccc4c3)cc2[N+](=O)[O-])CC1`, the remaining binding was 97% (RPS6KA2 N-terminal kinase domain; cell-free assay; 1 µM).
For `C=CC(=O)N1CCC(C(=O)NCC(=O)N2CCN(c3nc(-c4cnc(N)nc4C(F)F)nc(N4CCOCC4)n3)CC2)CC1`, the remaining binding was 93% (RPS6KA2 C-terminal kinase domain; binding; 1 µM).
With `C[C@@H](c1ccc(-n2cnc3c(N)ncnc32)cc1)N1CCc2nn(C)c(Cc3ccccc3)c2C1=O` the remaining binding was 78% (RPS6KA2 C-terminal kinase domain; binding; 0.1 µM).
The remaining binding of `CN(c1nccc(-c2cnn3ncccc23)n1)C1CC1` is reported as 100% (RPS6KA2 C-terminal kinase domain; binding; 1 µM).
`O=C(Nc1cccnn1)N1CCC(=Cc2cccc(Oc3ccc(C(F)(F)F)cn3)c2)CC1` has a remaining binding of 100% (RPS6KA2 C-terminal kinase domain; cell-free assay; 1 µM).
For `COc1cnc(Nc2cccc(S(N)(=O)=O)c2)nc1N1CCN(c2ccccc2)CC1`, the remaining binding was 84% (RPS6KA2 C-terminal kinase domain; binding; 1 µM).
For `O=C(c1ccc(Nc2ncc(Cl)c(-c3ccc(Cl)s3)n2)cc1)N1CCC(N2CCCC2)CC1`, the remaining binding was 71% (RPS6KA2 C-terminal kinase domain; binding; 1 µM).
With `N[C@@H]1CCN(c2nccc(-c3cnn4ncccc34)n2)C1` the remaining binding was 100% (RPS6KA2 N-terminal kinase domain; binding; 1 µM).
`Nc1cnc(N2CCc3cc(S(=O)(=O)Nc4c(F)cc(Cl)cc4F)cc(N4CCCC4=O)c32)nc1` gave a remaining binding of 88% (RPS6KA2 N-terminal kinase domain; cell-free assay; 1 µM).
`O=C(NCCCN1CCOCC1)c1ccc(Nc2ncc(Cl)c(-c3ccc(Cl)s3)n2)cc1` has a remaining binding of 63% (RPS6KA2 C-terminal kinase domain; binding; 1 µM).
The remaining binding of `F[C@@H]1CCN(c2nccc(-c3cnn4ncccc34)n2)C1` is reported as 91% (RPS6KA2 C-terminal kinase domain; binding; 1 µM).
For `Cc1c(NC(=O)c2cc(C(N)=O)nc3cc(F)ccc23)c(C(F)(F)F)nn1Cc1ccc(C#N)cc1`, the remaining binding was 86% (RPS6KA2 C-terminal kinase domain; cell-free assay; 1 µM).
`c1cncc(-c2cccc(Nc3nccc(NC4CCCCC4)n3)c2)c1` has a remaining binding of 44% (RPS6KA2 N-terminal kinase domain; binding; 10 µM).
For `COCCOc1nc(-c2ccc(Cl)nc2)nc2c1CN(C(=O)c1ncn3ccccc13)CC2`, the remaining binding was 100% (RPS6KA2 C-terminal kinase domain; cell-free assay; 0.1 µM).
With `O=C(NCCCN1CCOCC1)c1ccc(Nc2nccc(-c3cc4ccccc4s3)n2)cc1` the remaining binding was 16% (RPS6KA2 C-terminal kinase domain; binding; 1 µM).
For `CN(C)c1nccc(-c2cnn3ncccc23)n1`, the remaining binding was 100% (RPS6KA2 N-terminal kinase domain; binding; 1 µM).
`CS(=O)(=O)N1CCCC(NC(=O)[C@H](CCC2CCCCC2)NC(=O)c2ccc(CNC(=O)c3cnc4ccccn34)cc2)C1` (stereo partly drawn) has a remaining binding of 94% (RPS6KA2 C-terminal kinase domain; cell-free assay; 0.1 µM).
`FC(F)(F)Oc1cccc(-c2cnc3ccc(-c4ccncc4)nn23)c1` gave a remaining binding of 82% (RPS6KA2 C-terminal kinase domain; binding; 5 µM).
